Data from ChEMBL document CHEMBL1143718, “Synthesis and structure-activity relationships study of novel anti-tumor carbamate anhydrovinblastine analogues” (Bioorg Med Chem, 2007).

Columns and labels:
HeLa = experiment: Cytotoxicity against human HeLa cells after 72 hrs by SRB assay; assay type: functional, cell-based
Method in brief: (§1)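 Ditartrate salts tested. ATCC A549 or HeLa cells seeded at 6000 cells/well and attached overnight, then treated in triplicate with graded concentrations, 37 °C, 72 h. Fixed with 10% TCA at 4 °C for 60 min, stained with 0.4% SRB, bound dye dissolved in Tris, A515 read. IC50 by Logit method, mean of three independent tests.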

A549 [1] = experiment: Cytotoxicity against human A549 cells after 72 hrs by SRB assay; assay type: functional, cell-based; settings: A549, 72 h; method in brief: as §1
Mus musculus [2] = experiment: Effect on Body weight in nude BALB/c mouse bearing A549 cell xenografts at 3 mg/kg, iv; assay type: functional
Method in brief: (§2)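 Female 7-week-old SPF BALB/cA-nude mice (18-22 g), 2.5 × 10^6 A549 cells implanted s.c. in axilla. Dosing at tumor volume 100-300 mm3, single i.v. dose on day 1. Tumor volume and body weight measured three times a week. Relative tumor volume and body weight reported initial/end. Groups of 6 treated, 12 controls. Means ± SD.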

A549 [3] = experiment: Antitumor activity in nude BALB/c mouse bearing A549 cell xenografts assessed as relative tumor volume at 1.5 mg/kg, iv; assay type: functional, Homo sapiens; method in brief: as §2
A549 [4] = experiment: Antitumor activity in nude BALB/c mouse bearing A549 cell xenografts assessed as tumor growth inhibition at 6 mg/kg, iv after 12 days; assay type: functional, Homo sapiens; settings: A549, 288 h
Method in brief: (§3)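 A549 s.c. axillary xenografts (2.5 × 10^6 cells) in female 7-week-old SPF BALB/cA-nude mice. Single i.v. dose on day 1 once tumors reached 100-300 mm3. Inhibition = (control mean relative tumor volume − treated)/control × 100%, on day 12 after dosing. Groups of 6, controls 12. Significance by Student's t test.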

A549 [5] = experiment: Antitumor activity in nude BALB/c mouse bearing A549 cell xenografts assessed as relative tumor volume at 3 mg/kg, iv; assay type: functional, Homo sapiens; method in brief: as §2
A549 [6] = experiment: Antitumor activity in nude BALB/c mouse bearing A549 cell xenografts assessed as relative tumor volume at 6 mg/kg, iv; assay type: functional, Homo sapiens; method in brief: as §2
Mus musculus [7] = experiment: Effect on Body weight in nude BALB/c mouse bearing A549 cell xenografts at 1.5 mg/kg, iv; assay type: functional; method in brief: as §2
A549 [8] = experiment: Antitumor activity in nude BALB/c mouse bearing A549 cell xenografts assessed as tumor growth inhibition at 3 mg/kg, iv after 12 days; assay type: functional, Homo sapiens; settings: A549, 288 h; method in brief: as §3
A549 [9] = experiment: Antitumor activity in nude BALB/c mouse bearing A549 cell xenografts assessed as tumor growth inhibition at 1.5 mg/kg, iv after 12 days; assay type: functional, Homo sapiens; settings: A549, 288 h; method in brief: as §3
Mus musculus [10] = experiment: Effect on Body weight in nude BALB/c mouse bearing A549 cell xenografts at 6 mg/kg, iv; assay type: functional; method in brief: as §2
Mus musculus [11] = experiment: Effect on Body weight in nude BALB/c mouse bearing A549 cell xenografts at 10 mg/kg, iv; assay type: functional
Method in brief: (§4)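 Female 7-week-old SPF BALB/cA nude mice (18-22 g) received 2.5 × 10^6 A549 cells subcutaneously in the axilla. Once tumors reached 100-300 mm3, they were dosed iv at 10 mg/kg on days 1 and 4 (6 mice; 12 controls). Tumor volume and body weight were measured three times weekly. Inhibition was computed from mean relative tumor volume versus control on day 12 after dosing. Means ± SD, Student's t test.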

A549 [12] = experiment: Antitumor activity in nude BALB/c mouse bearing A549 cell xenografts assessed as relative tumor volume at 10 mg/kg, iv; assay type: functional, Homo sapiens; method in brief: as §4
A549 [13] = experiment: Antitumor activity in nude BALB/c mouse bearing A549 cell xenografts assessed as tumor growth inhibition at 10 mg/kg, iv after 12 days; assay type: functional, Homo sapiens; settings: A549, 288 h; method in brief: as §4

CCC1=C[C@@H]2CN(CCc3c([nH]c4ccccc34)[C@@](C(=O)OC)(c3cc4c(cc3OC)N(C)[C@H]3[C@](O)(CNC(=O)OCc5ccc([N+](=O)[O-])cc5)[C@H](OC(C)=O)[C@]5(CC)C=CCN6CC[C@]43[C@@H]65)C2)C1
IC50 (HeLa): 10 nM | IC50 (A549 [1]): 38 nM

CCCCCOC(=O)NC[C@]1(O)[C@H](OC(C)=O)[C@]2(CC)C=CCN3CC[C@@]4(c5cc([C@@]6(C(=O)OC)C[C@@H]7C=C(CC)CN(CCc8c6[nH]c6ccccc86)C7)c(OC)cc5N(C)[C@@H]14)[C@@H]32
IC50 (HeLa): 184 nM | IC50 (A549 [1]): 426 nM

CCOC(=O)NC[C@]1(O)[C@H](OC(C)=O)[C@]2(CC)C=CCN3CC[C@@]4(c5cc([C@@]6(C(=O)OC)C[C@@H]7C=C(CC)CN(CCc8c6[nH]c6ccccc86)C7)c(OC)cc5N(C)[C@@H]14)[C@@H]32
IC50 (HeLa): 16 nM | IC50 (A549 [1]): 51 nM

CCC1=C[C@@H]2CN(CCc3c([nH]c4ccccc34)[C@@](C(=O)OC)(c3cc4c(cc3OC)N(C)[C@H]3[C@](O)(CNC(=O)OC(C)(C)C)[C@H](OC(C)=O)[C@]5(CC)C=CCN6CC[C@]43[C@@H]65)C2)C1
IC50 (HeLa): 96 nM | IC50 (A549 [1]): 604 nM

CCC1=C[C@@H]2CN(CCc3c([nH]c4ccccc34)[C@@](C(=O)OC)(c3cc4c(cc3OC)N(C)[C@H]3[C@](O)(CNC(=O)OCc5ccc6c(c5)OCO6)[C@H](OC(C)=O)[C@]5(CC)C=CCN6CC[C@]43[C@@H]65)C2)C1
IC50 (HeLa): 17 nM | IC50 (A549 [1]): 75 nM

CCC1=C[C@@H]2CN(CCc3c([nH]c4ccccc34)[C@@](C(=O)OC)(c3cc4c(cc3OC)N(C)[C@H]3[C@](O)(CNC(=O)OC5CCC5)[C@H](OC(C)=O)[C@]5(CC)C=CCN6CC[C@]43[C@@H]65)C2)C1
IC50 (HeLa): 23 nM | IC50 (A549 [1]): 121 nM

CCC1=C[C@@H]2CN(CCc3c([nH]c4ccccc34)[C@@](C(=O)OC)(c3cc4c(cc3OC)N(C)[C@H]3[C@](O)(CNC(=O)OC5CCCCC5)[C@H](OC(C)=O)[C@]5(CC)C=CCN6CC[C@]43[C@@H]65)C2)C1
IC50 (HeLa): 250 nM | IC50 (A549 [1]): 381 nM

CCC1=C[C@@H]2CN(CCc3c([nH]c4ccccc34)[C@@](C(=O)OC)(c3cc4c(cc3OC)N(C)[C@H]3[C@](O)(CNC(=O)OCc5cccc(Cl)c5)[C@H](OC(C)=O)[C@]5(CC)C=CCN6CC[C@]43[C@@H]65)C2)C1
IC50 (HeLa): 39 nM | IC50 (A549 [1]): 203 nM

CCC1=C[C@@H]2CN(CCc3c([nH]c4ccccc34)[C@@](C(=O)OC)(c3cc4c(cc3OC)N(C)[C@H]3[C@](O)(CNC(=O)OC(C)C)[C@H](OC(C)=O)[C@]5(CC)C=CCN6CC[C@]43[C@@H]65)C2)C1
IC50 (HeLa): 27 nM | IC50 (A549 [1]): 162 nM

CCC1=C[C@@H]2CN(CCc3c([nH]c4ccccc34)[C@@](C(=O)OC)(c3cc4c(cc3OC)N(C)[C@H]3[C@](O)(CNC(=O)OCCOC)[C@H](OC(C)=O)[C@]5(CC)C=CCN6CC[C@]43[C@@H]65)C2)C1
IC50 (HeLa): 14 nM | IC50 (A549 [1]): 65 nM

CCC1=C[C@@H]2CN(CCc3c([nH]c4ccccc34)[C@@](C(=O)OC)(c3cc4c(cc3OC)N(C)[C@H]3[C@](O)(CNC(=O)OCC5CC5)[C@H](OC(C)=O)[C@]5(CC)C=CCN6CC[C@]43[C@@H]65)C2)C1
IC50 (HeLa): 13 nM | IC50 (A549 [1]): 61 nM

CCC1=C[C@@H]2CN(CCc3c([nH]c4ccccc34)[C@@](C(=O)OC)(c3cc4c(cc3OC)N(C)[C@H]3[C@](O)(CNC(=O)OCc5ccc(Cl)cc5)[C@H](OC(C)=O)[C@]5(CC)C=CCN6CC[C@]43[C@@H]65)C2)C1
IC50 (HeLa): 6 nM | IC50 (A549 [1]): 89 nM

CCC1=C[C@@H]2CN(CCc3c([nH]c4ccccc34)[C@@](C(=O)OC)(c3cc4c(cc3OC)N(C)[C@H]3[C@](O)(CNC(=O)OCCBr)[C@H](OC(C)=O)[C@]5(CC)C=CCN6CC[C@]43[C@@H]65)C2)C1
IC50 (HeLa): 30 nM | IC50 (A549 [1]): 131 nM

CCC1=C[C@@H]2CN(CCc3c([nH]c4ccccc34)[C@@](C(=O)OC)(c3cc4c(cc3OC)N(C)[C@H]3[C@](O)(CNC(=O)OCc5ccccc5)[C@H](OC(C)=O)[C@]5(CC)C=CCN6CC[C@]43[C@@H]65)C2)C1
IC50 (HeLa): 54 nM | IC50 (A549 [1]): 57 nM

CCC1=C[C@@H]2CN(CCc3c([nH]c4ccccc34)[C@@](C(=O)OC)(c3cc4c(cc3OC)N(C)[C@H]3[C@](O)(CNC(=O)OCc5ccc(OC)cc5)[C@H](OC(C)=O)[C@]5(CC)C=CCN6CC[C@]43[C@@H]65)C2)C1
IC50 (HeLa): 8 nM | IC50 (A549 [1]): 67 nM

CCC1=C[C@@H]2CN(CCc3c([nH]c4ccccc34)[C@@](C(=O)OC)(c3cc4c(cc3OC)N(C)[C@H]3[C@](O)(CNC(=O)Oc5ccccc5OC)[C@H](OC(C)=O)[C@]5(CC)C=CCN6CC[C@]43[C@@H]65)C2)C1
IC50 (HeLa): 148 nM | IC50 (A549 [1]): 609 nM

CCC1=C[C@@H]2CN(CCc3c([nH]c4ccccc34)[C@@](C(=O)OC)(c3cc4c(cc3OC)N(C)[C@H]3[C@](O)(CNC(=O)OC)[C@H](OC(C)=O)[C@]5(CC)C=CCN6CC[C@]43[C@@H]65)C2)C1
IC50 (HeLa): 9 nM | Activity (Mus musculus [2]): 20.4 g | Activity (A549 [3]): 8.18 | inhibition in vivo at 6 mg/kg (A549 [4]): 68.5% | Activity (A549 [5]): 6.96 | Activity (A549 [6]): 3.48 | IC50 (A549 [1]): 38 nM | Activity (Mus musculus [7]): 21.3 g | inhibition in vivo at 3 mg/kg (A549 [8]): 37.1% | inhibition in vivo at 1.5 mg/kg (A549 [9]): 26% | Activity (Mus musculus [10]): 18.8 g

CCC1=C[C@@H]2CN(CCc3c([nH]c4ccccc34)[C@@](C(=O)OC)(c3cc4c(cc3OC)N(C)[C@H]3[C@](O)(CNC(=O)Oc5ccccc5)[C@H](OC(C)=O)[C@]5(CC)C=CCN6CC[C@]43[C@@H]65)C2)C1
IC50 (HeLa): 199 nM | IC50 (A549 [1]): 110 nM

CCC1=C[C@@H]2CN(CCc3c([nH]c4ccccc34)[C@@](C(=O)OC)(c3cc4c(cc3OC)N(C)[C@H]3[C@](O)(CNC(=O)OCc5ccccc5OC)[C@H](OC(C)=O)[C@]5(CC)C=CCN6CC[C@]43[C@@H]65)C2)C1
IC50 (HeLa): 69 nM | IC50 (A549 [1]): 200 nM

CCC1=C[C@@H]2CN(CCc3c([nH]c4ccccc34)[C@@](C(=O)OC)(c3cc4c(cc3OC)N(C)[C@H]3[C@](O)(CNC(=O)OCC(C)C)[C@H](OC(C)=O)[C@]5(CC)C=CCN6CC[C@]43[C@@H]65)C2)C1
IC50 (HeLa): 67 nM | IC50 (A549 [1]): 66 nM

CCC1=C[C@@H]2CN(CCc3c([nH]c4ccccc34)[C@@](C(=O)OC)(c3cc4c(cc3OC)N(C)[C@H]3[C@](O)(CNC(=O)Oc5ccc(OC)cc5)[C@H](OC(C)=O)[C@]5(CC)C=CCN6CC[C@]43[C@@H]65)C2)C1
IC50 (HeLa): 49 nM | IC50 (A549 [1]): 365 nM

CCC1=C[C@@H]2CN(CCc3c([nH]c4ccccc34)[C@@](C(=O)OC)(c3cc4c(cc3OC)N(C)[C@H]3[C@](O)(CNC(=O)OCc5ccccc5[N+](=O)[O-])[C@H](OC(C)=O)[C@]5(CC)C=CCN6CC[C@]43[C@@H]65)C2)C1
IC50 (HeLa): 66 nM | IC50 (A549 [1]): 61 nM

CCC1=C[C@@H]2CN(CCc3c([nH]c4ccccc34)[C@@](C(=O)OC)(c3cc4c(cc3OC)N(C)[C@H]3[C@](O)(CNC(=O)OC5CCCC5)[C@H](OC(C)=O)[C@]5(CC)C=CCN6CC[C@]43[C@@H]65)C2)C1
IC50 (HeLa): 132 nM | IC50 (A549 [1]): 177 nM

CCC1=C[C@@H]2CN(C1)Cc1c([nH]c3ccccc13)[C@@](C(=O)OC)(c1cc3c(cc1OC)N(C)[C@H]1[C@@](O)(C(=O)OC)[C@H](OC(C)=O)[C@]4(CC)C=CCN5CC[C@]31[C@@H]54)C2 [VINORELBINE]
Activity (Mus musculus [11]): 16.4 g | IC50 (HeLa): 26 nM | Activity (A549 [12]): 2.66 | inhibition in vivo at 10 mg/kg (A549 [13]): 75.9% | IC50 (A549 [1]): 49 nM
